Results on 18 compounds are retold here after ChEMBL document CHEMBL1154156, “Natural tanshinone-like heterocyclic-fused ortho-quinones from regioselective Diels-Alder reaction: synthesis and cytotoxicity evaluation” (Eur J Med Chem, 2009).

A word on the IC50: it is the midpoint of a concentration-inhibition curve.

Assay [1] in a line: Cytotoxicity against human CNE2 cells after 48 hrs by MTT assay. The assay is classed as functional, cell-based, CNE-2. In a few lines:
(§1)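 Human cells (GLC-82 lung adenocarcinoma; CNE2 nasopharyngeal carcinoma) were seeded at 1×10⁴ per well and incubated overnight. They were then exposed for 48 h to increasing compound concentrations (0–100). MTT (5 mg/mL stock) was added for 4 h at 37 °C, and unconverted MTT was removed before plate-reader absorbance. Runs were in quadruplicate, with viability as % of untreated control. IC50 is the concentration reducing mean viability to 50%.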
In general terms: Tetrazolium assays rely on reduction of a dye to a coloured formazan, in cell work by metabolically active cells.

Assay [2] in a line: Cytotoxicity against human GLC82 cells after 48 hrs by MTT assay. The assay is classed as functional, cell-based. The method in brief:
as §1

Setting [3] is: Homo sapiens, CNE-2, 48 h, read-out: IC50.
[4] abbreviates: Homo sapiens, GLC82, 48 h, read-out: IC50.

As for `CC[C@@]1(O)C(=O)OCc2c1cc1n(c2=O)Cc2cc3cc(O)ccc3nc2-1` [HYDROXYCAMPTOTHECIN], the IC50 in assay [1] (setting [3]) was 0.37 µM; in assay [2] (setting [4]), 1.09 µM.

As for `Cc1cc(C)c2c(c1)C(=O)C(=O)c1c(-c3ccccc3)coc1-2`, the 50% inhibitory concentration (IC50) in assay [1] (setting [3]) and in assay [2] (setting [4]) was greater than 25 µM in each case.

For the compound `O=C1C(=O)c2c(-c3ccc(Cl)cc3)coc2-c2cccc(N3C(=O)CCC3=O)c21`, the values for the 50% inhibitory concentration (IC50) in assay [1] (setting [3]) and in assay [2] (setting [4]) were 2 µM and 1.6 µM, respectively.

With `CC(=O)Nc1c(C)cc(C)c2c1C(=O)C(=O)c1c(-c3ccc(C)c(C)c3)coc1-2`, the IC50 entry in assay [1] (cne-2) and in assay [2] (glc82) was “ND(Insoluble)” each time.

As to `Cc1cc(C)c2c(c1)C(=O)C(=O)c1cc(C)oc1-2`, the half-maximal inhibitory concentration (IC50) result in assay [1] (cne-2) and in assay [2] (glc82) was “ND(Insoluble)” each time.

As to `Cc1cc(C)c2c(c1)C(=O)C(=O)c1c(-c3ccc(F)cc3)coc1-2`, the IC50 entry in assay [1] (cne-2) and in assay [2] (glc82) was “ND(Insoluble)” in each case.

On to `Cc1cc(C)c2c(c1)C(=O)C(=O)c1c(-c3ccc(Cl)cc3)coc1-2`, for which the IC50 result in assay [1] (cne-2) and in assay [2] (glc82) was “ND(Insoluble)” in each case.

For `CC(=O)Nc1c(C)cc(C)c2c1C(=O)C(=O)c1c(-c3ccccc3C)csc1-2`, the IC50 in assay [1] (setting [3]) came out at 4.2 µM.

As for `CC(=O)Nc1c(C)cc(C)c2c1C(=O)C(=O)c1c(-c3ccc(Cl)cc3)coc1-2`, the IC50 stood at 9.2 µM in assay [1] (setting [3]) and 6 µM in assay [2] (setting [4]).

For the compound `CC(=O)Nc1c(C)cc(C)c2c1C(=O)C(=O)c1c(-c3ccccc3)coc1-2`, the IC50 in assay [1] (setting [3]) is 4.8 µM; in assay [2] (setting [4]) it was 7.2 µM.

Turning to `CC(=O)Nc1c(C)cc(C)c2c1C(=O)C(=O)c1c(-c3ccc(F)cc3)coc1-2`, the IC50 in assay [2] (setting [4]) turned out to be 8.9 µM.

Regarding `CC(=O)Nc1c(C)cc(C)c2c1C(=O)C(=O)c1c(-c3ccc(Cl)cc3)csc1-2`, the IC50 in assay [1] (setting [3]) was 6.8 µM; in assay [2] (setting [4]) it was 7.5 µM.

With `O=C1C(=O)c2c(-c3ccccc3)csc2-c2ccccc21`, the IC50 in assay [2] (setting [4]) is 20.1 µM.

On to `CC(=O)Nc1c(C)cc(C)c2c1C(=O)C(=O)c1c(-c3ccc(F)cc3)csc1-2`, for which the half-maximal inhibitory concentration (IC50) came out at 4.6 µM in assay [1] (setting [3]) and 3.9 µM in assay [2] (setting [4]).

`CC(=O)Nc1c(C)cc(C)c2c1C(=O)C(=O)c1c(-c3ccccc3)csc1-2`: the IC50 in assay [1] (setting [3]) amounted to 4.1 µM; in assay [2] (setting [4]), 5 µM.

Take `Cc1ccc(-c2coc3c2C(=O)C(=O)c2cc(C)cc(C)c2-3)cc1`: the figures for the 50% inhibitory concentration (IC50) in assay [1] (setting [3]) and in assay [2] (setting [4]) were 23.3 µM and 12 µM, respectively.

For the compound `Cc1cc(C)c2c(c1)C(=O)C(=O)c1c(-c3ccc(C)c(C)c3)coc1-2`, the half-maximal inhibitory concentration (IC50) result in assay [1] (cne-2) and in assay [2] (glc82) was “ND(Insoluble)” in each case.

As for `CC(=O)Nc1c(C)cc(C)c2c1C(=O)C(=O)c1c(-c3ccc(C)cc3)coc1-2`, the figures for the IC50 in assay [1] (setting [3]) and in assay [2] (setting [4]) were 5.6 µM and 9.5 µM, respectively.
